Consider ten compounds from ChEMBL document CHEMBL1121447, “Pronounced pharmacological differences arising from minor structural changes in conformationally defined amphetamine analogues. Comparative evaluation of endo- and exo-2-amino- and endo- and exo-2-(methylamino)benzobicyclo[2.2.1]heptene and -benzobicylco[2.2.2]octene analogues. Conformationally …” (J Med Chem, 1980).

For one assay, the species on record is Rattus norvegicus. As to the kind of experiment: Effective concentration was measured for the release of accumulated [3H]dopamine from chopped striatum of rat. Type of assay: functional, organism-based.
Conditions: not given
Summed up: (§1)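 Chopped rat cortex (NE) or corpus striatum (DA) from untreated rats loaded with 10^-6 M [3H]NE or [3H]dopamine, then washed. Exposed to drug (10^-7 to 10^-3 M) for 30 min, then centrifuged. Amines separated from deaminated metabolites on Dowex 50 Na+ and counted by scintillation with recovery correction. Release = % of total label found in medium. EC50 = half-maximal concentration; 3-4 experiments.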
For orientation: EC50 means the concentration that produces a half-maximal response. Read a high EC50 as a less potent agent. In turn, `NC1CC2CCC1c1ccccc12` (stereo in doubt; 1a) returned a half-maximal effective concentration (EC50) of 192 µM.

The compound `CNC1CC2CCC1c1ccccc12` (stereo in doubt; 1b) displayed an EC50 of 185 µM.

The compound `NC1CC2CCC1c1ccccc12` (stereo in doubt; 2a) gave an EC50 of 681 µM.

`CNC1CC2CCC1c1ccccc12` (stereo in doubt; 2b) gave an EC50 of more than 1000 µM.

Turning to `CNC1CC2CC1c1ccccc12` (stereo in doubt; 3b), a half-maximal response (EC50) required 271 µM.

Compound `CNC1CC2CC1c1ccccc12` (stereo in doubt; 4b) displayed a half-maximal effective concentration (EC50) of more than 1000 µM.

Staying with this assay, now noted: Rattus norvegicus.
`N[C@H]1CC2C[C@@H]1c1ccccc12` showed an EC50 of 794 µM.

The compound `N[C@@H]1CC2C[C@@H]1c1ccccc12` had an EC50 of 185 µM.

`C[C@H](N)Cc1ccccc1` [DEXTROAMPHETAMINE]: the EC50 was 11 µM.

`C[C@@H](N)Cc1ccccc1` [LEVAMFETAMINE] came in with a concentration for a half-maximal effect (EC50) of 61 µM.

For a further assay, the species on record is Rattus norvegicus. The assay can be described thus: Inhibitory concentration against uptake of [3H]NE into chopped cerebral cortical tissue from rat brain. Type of assay: functional, organism-based.
Conditions: not given
Summed up: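 Chopped rat cerebral cortex preincubated 10 min at 37 °C in physiological salt solution (95% O2-5% CO2) with drug at 10^-8 to 10^-3 M. [3H]NE then added to 10^-7 M final. Uptake stopped by centrifugation. Tissue ethanol extract and medium counted by scintillation. Inhibition taken as % of control; 3-4 experiments.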
For orientation: IC50 means the concentration at which inhibition is half-maximal. Read a low IC50 as greater potency in that assay. On to `NC1CC2CCC1c1ccccc12` (stereo in doubt; 1a), for which the half-maximal inhibitory concentration (IC50) was 0.8 µM.

`CNC1CC2CCC1c1ccccc12` (stereo in doubt; 1b) showed an IC50 of 0.8 µM.

`NC1CC2CCC1c1ccccc12` (stereo in doubt; 2a) gave a half-inhibitory concentration (IC50) of 39 µM.

Compound `CNC1CC2CCC1c1ccccc12` (stereo in doubt; 2b) displayed a concentration for half-maximal inhibition (IC50) of 48 µM.

As to `CNC1CC2CC1c1ccccc12` (stereo in doubt; 3b), the IC50 came out at 1.8 µM.

Turning to `CNC1CC2CC1c1ccccc12` (stereo in doubt; 4b), half-maximal inhibition (IC50) was put at 369 µM.

Still in this assay, the particulars now being: Rattus norvegicus, Brain.
In the case of `N[C@H]1CC2C[C@@H]1c1ccccc12`, the IC50 was 100 µM.

`N[C@@H]1CC2C[C@@H]1c1ccccc12` gave an IC50 of 1.1 µM.

For the compound `C[C@H](N)Cc1ccccc1` [DEXTROAMPHETAMINE], the IC50 is 0.2 µM.

`C[C@@H](N)Cc1ccccc1` [LEVAMFETAMINE] came in with an IC50 of 0.5 µM.

For another assay, the species on record is Rattus norvegicus. As to the kind of experiment: Effective concentration was measured for the release of accumulated [3H]NE from chopped cortex of rat. Type of assay: functional, organism-based.
Conditions: not given
Summed up:
as §1
Consider `NC1CC2CCC1c1ccccc12` (stereo in doubt; 1a), for which the midpoint of the response, the EC50, lay at 147 µM.

The compound `CNC1CC2CCC1c1ccccc12` (stereo in doubt; 1b) displayed an EC50 of 178 µM.

Take `NC1CC2CCC1c1ccccc12` (stereo in doubt; 2a): the 50% effective concentration (EC50) amounted to 1000 µM.

`CNC1CC2CCC1c1ccccc12` (stereo in doubt; 2b) had an EC50 of more than 1000 µM.

In turn, `CNC1CC2CC1c1ccccc12` (stereo in doubt; 3b) displayed an EC50 of 450 µM.

Compound `CNC1CC2CC1c1ccccc12` (stereo in doubt; 4b) came in with a concentration for a half-maximal effect (EC50) of more than 1000 µM.

Still in this assay, the particulars now being: Rattus norvegicus.
In turn, `N[C@H]1CC2C[C@@H]1c1ccccc12` had a concentration giving a half-maximal response (EC50) of 630 µM.

Consider `N[C@@H]1CC2C[C@@H]1c1ccccc12`, for which the EC50 worked out at 16 µM.

The compound `C[C@H](N)Cc1ccccc1` [DEXTROAMPHETAMINE] showed an EC50 of 0.8 µM.

`C[C@@H](N)Cc1ccccc1` [LEVAMFETAMINE] registered an EC50 of 1.7 µM.
